This note sets out measurements from article PMC10362274 (iScience, 2023).

Data set [1] relates to MAGE-A10-specific CD8^+ T cell clones. Nature of the data set: Standard 4-h 51Chromium release assay, peptide-pulsed T2 cells. In kind it is cell-based, human. Particulars: n = 3 MAGE-A10-specific CD8^+ T cells; no titration of the antigenic peptides.
The subject of data set [2] is Tyr369-377-specific CD8^+ T cell clones. Nature of the data set: IFNγ secretion assay. In kind it is cell-based, human. The conditions noted are these: 1/1 ratio with pulsed T2 cells, 24 h co-culture, ELISA, duplicates. The gist of the method: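 Tyrosinase-specific CD8+ T cell clones came from HLA-A2 tetramer sorting and limiting dilution. They were grown in RPMI with 8% pooled human serum and 150 IU/ml IL-2 at 37°C, 5% CO2. Clones were co-cultured 1:1 for 24 h with T2 cells pulsed with serial dilutions of native or oxidized peptide, in duplicate. IFNγ was measured by ELISA against an exponential standard curve.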

Data set [3] deals with HLA-A∗02:01 (Homo sapiens, UniProt P04439, D140Y/D185E/D98H/E176V/E277Q/G131W/G231S/I119V/I121R/I166T/I218V/L300P/L318F/N151K/N90K/P208A/P217A/Q86G/Q94H/R138H/R169H/T345S). The conditions noted are these: refolded complex, ELISA.
For data set [4], the system named is Tyr369-377-specific CD8^+ T cell clones. The data set is described as follows: Standard 4-h 51Chromium release assay, peptide-pulsed T2 cells. The conditions noted are these: EC50 = peptide concentration giving 50% maximal killing; across YMD-specific CD8^+ T cell clones. In kind it is cell-based, human.
Data set [5] is described as follows: HPLC oxidation profiling of the YMD peptide using hydrogen peroxide. It counts as physicochemical. In short, it runs like this:
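Synthetic test peptide (~155 μM in LC-MS water) oxidized with varying hydrogen peroxide levels for 30 min at 4°C. For time courses, similar peptide level in 0.1% formic acid/2% acetonitrile with hydrogen peroxide in excess (120 mM), treated as constant for pseudo-first-order fitting. Forms resolved by RP-HPLC, fractions verified by offline MS/MS; triplicate points.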

As for “MAGE-A10_OX: oxidized form of MAGE-A10 254-262 peptide (GLYDGMEHL; not fully specified; oxidized Met (the underlined M of GLYDGMEHL; sulfoxide or sulfone not stated))”, the “EC50 compared with the native peptide” value in data set [1] was “slightly increased”.
In the case of YM2SODGTM6SOSQV [M2SOM6SO], the “IFNγ released compared with native” value in data set [2] is “released more IFNγ”. For the same substance, the “stability of the HLA-A∗02:01-peptide complex at t0 compared with HLA-A∗02:01-N” value in data set [3] was “more stable at t0”. In data set [4], the “EC50 compared with the native peptide” value is “significant lower values”.
For the substance M6SO: Met6 sulfoxide of the YMD peptide, in data set [2], the “IFNγ released compared with native” value was “released more IFNγ”. In addition, in data set [4], the “EC50 compared with the native peptide” value is given as “significant lower values”.
On to M2SO: Met2 sulfoxide of the YMD peptide, for which, in data set [2], the “IFNγ released compared with native” value is given as “no significant differences”.
Take YMDGTMSQV [N]: the “time for 50% of the peptide to oxidize” value in data set [5] (120 mM hydrogen peroxide, 4°C, pseudo-first-order kinetics, RP-HPLC UV 275 nm) is about 20 min. Further, the “fraction of the total found as complete oxidized to sulfone forms” value in data set [5] (3 M hydrogen peroxide, after 10 days, RP-HPLC peak quantification) is on record as about 66%. Further, the “transformation of the peptide to sulfoxide forms” value in data set [5] (hydrogen peroxide 600 mM or higher, 30 min, 4°C, RP-HPLC UV 275 nm) is reported as “almost complete transformation”.
